Consider 96 compounds from ChEMBL document CHEMBL4513216, “Probing the Open Global Health Chemical Diversity Library for Multistage-Active Starting Points for Next-Generation Antimalarials” (ACS Infect Dis, 2020).

This series can be described thus: Toxicity liver stage against HepG2, at 10uM. As to conditions: human, HepG2-A16-CD81EGFP cells; read-out: INHIBITION
The class given is cell-based. More on the design: test concentration 10 uM, cell line HepG2-A16-CD81EGFP. Summed up: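 Uninfected HepG2-A16-CD81EGFP cells, 3 × 10^3 per well, 1536-well, plated on prespotted compound at 10 μM final, parasite-free screening media added to match infected plates; puromycin 10 μM positive, DMSO 0.5% negative; run in parallel with 48 h PbLuc assay at 37 °C, 5% CO2; viability by CellTiter-Glo luminescence, normalized to controls.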
Take `C[C@@H]1CN(CCC(=O)NCc2ccccc2Cl)C[C@@]1(O)C1CC1`: the cytotoxicity at 10 µM is 2.75%.

Consider `CCOc1ccc(C#N)cc1NC(=O)N1CCOC(C(N)=O)C1` (stereo unspecified), for which the cytotoxicity at 10 µM was determined as 12.9%.

Take `CNc1cc(C(=O)N(C)Cc2cc(-c3cccs3)n[nH]2)ccn1`: the cytotoxicity at 10 µM is -9.22%.

On to `COCc1cnc2n1CCN(C(=O)c1cn(C)c3ccccc13)C2C` (stereo unspecified), for which the cytotoxicity at 10 µM was -108%.

For `CC(C)S(=O)(=O)N1CCOC(CCc2ccccc2)C1` (stereo unspecified), the cytotoxicity at 10 µM is -4.53%.

As to `COc1cc(F)ccc1C(C(=O)O)N(C)CCN1CCOCC1` (stereo unspecified), the cytotoxicity at 10 µM was -12.9%.

`Cc1ccc(CN2Cc3ccccc3OC3(CCC(CO)CC3)C2)s1` (stereo unspecified): the cytotoxicity at 10 µM was -3.11%.

As for `Cn1ccnc1-c1ccccc1C(=O)N1CCc2c(nc(N)[nH]c2=O)C1`, the cytotoxicity at 10 µM is -5.3%.

Take `Cc1cnn(CC(C)NCc2nc(-c3ccccn3)no2)c1` (stereo unspecified): the cytotoxicity at 10 µM was 0.234%.

As to `Cc1ccc(CNC(=O)CN2CCCCC2Cn2cncn2)s1` (stereo unspecified), the cytotoxicity at 10 µM is 1.8%.

For the compound `Cc1cnn(CC2CCCN2C(=O)c2cccc(CC#N)c2)c1` (stereo unspecified), the cytotoxicity at 10 µM was -8.62%.

Consider `O=C(Nc1ccc2c(ccn2CCN2CCOCC2)c1)c1ccncc1`, for which the cytotoxicity at 10 µM is -2.9%.

`CC(C)CN1C(=O)C2(CCN(Cc3cccs3)C2)c2ccccc21` (stereo unspecified): the cytotoxicity at 10 µM is 10.1%.

For `CO[C@H]1CN(C(C)C)C[C@@H]1NC(=O)c1cc(COc2ccccc2)[nH]n1`, the cytotoxicity at 10 µM is -2.43%.

`COC1CCCOC12CCN(C(=O)NCCc1cccs1)CC2` (stereo unspecified): the cytotoxicity at 10 µM amounted to 1.03%.

With `O=C(NCCCO)Nc1cnc2cc(Cl)ccc2c1O`, the cytotoxicity at 10 µM was 2.05%.

Regarding `Cc1c(-c2cc(C(F)F)nc3sc(C(N)=O)c(N)c23)cnn1C`, the cytotoxicity at 10 µM was determined as 10.1%.

Consider `COc1cc(C(=O)NS(=O)(=O)c2cccc(C#N)c2)cc(OC)c1C`, for which the cytotoxicity at 10 µM was -5.02%.

`CC(C)=CCC/C(C)=C/CC(C)(C)CNCc1ccco1`: the cytotoxicity at 10 µM is -23.7%.

As to `CCc1ccc(CNC(=O)NC2CCCc3c2cnn3CCO)s1` (stereo unspecified), the cytotoxicity at 10 µM was -6.78%.

On to `O=C(N1CCOCC1)N1CCc2ncc(CN3CCCCC3)n2CC1`, for which the cytotoxicity at 10 µM is -87.7%.

Take `CCC1CCCN(S(=O)(=O)c2cnc3onc(C)c3c2)C1` (stereo unspecified): the cytotoxicity at 10 µM was 4.72%.

For `O=C(Nc1nc2c(s1)CCC2)c1cccnc1N1CCOCC1`, the cytotoxicity at 10 µM turned out to be 8.5%.

On to `Cc1ccc2[nH]c(CN(C)Cc3ccccc3C(=O)O)nc2c1`, for which the cytotoxicity at 10 µM turned out to be 7.01%.

As for `O=C(c1cnccn1)N(CCO)Cc1cc(Br)ccc1F`, the cytotoxicity at 10 µM was determined as 5.64%.

Turning to `C=Cc1ccc(C(=O)NC2CCCc3nc(N(C)C)ncc32)cc1` (stereo unspecified), the cytotoxicity at 10 µM worked out at 8.18%.

In the case of `Cc1ccc(C(=O)N2[C@@H]3CC[C@H]2CC(=O)N(C)C3)c(=O)[nH]1`, the cytotoxicity at 10 µM stood at 4.23%.

For `O=C(c1cnc(C2CC2)nc1)N1CCC(N2CCC(O)CC2)CC1`, the cytotoxicity at 10 µM came to 2.33%.

Regarding `NC(=O)CC1CCCCN1C(=O)c1cccc(C(F)(F)F)c1` (stereo unspecified), the cytotoxicity at 10 µM is -1.03%.

Regarding `CCOC(=O)NCCC(O)c1ccoc1` (stereo unspecified), the cytotoxicity at 10 µM was -10.5%.

`CCNC(c1ccc(Br)cc1)c1cccnc1` (stereo unspecified): the cytotoxicity at 10 µM was -0.1%.

For `CS(=O)(=O)c1ccc(NC(=O)NC2(c3ccccc3)CCC2)cc1`, the cytotoxicity at 10 µM worked out at 5.64%.

Consider `COC(=O)CC1CCCCN1CC(=O)Nc1ccc(F)cc1Cl` (stereo unspecified), for which the cytotoxicity at 10 µM turned out to be 14%.

For `COc1cc2c(c(OC)c1OC)CCN(CCn1nc(C)cc1C)CC2`, the cytotoxicity at 10 µM was 12.9%.

For `Cc1nn(C)c(N2CCOCC2)c1CNC(C)c1cccs1` (stereo unspecified), the cytotoxicity at 10 µM was -1.47%.

For the compound `Cc1ccc(C(=O)NS(=O)(=O)Cc2ccc(F)cc2)cc1S(C)(=O)=O`, the cytotoxicity at 10 µM is -7.36%.

As for `Cc1ccc(CN(Cc2c[nH]cn2)C2CC(C)(C)NC(C)(C)C2)o1`, the cytotoxicity at 10 µM was -0.105%.

As to `Cc1nn(C)c(N(C)C)c1CNC1CCCCNC1=O` (stereo unspecified), the cytotoxicity at 10 µM amounted to 7.76%.

`Cc1cccc(-c2nc3cc(S(=O)(=O)N4CCCC4)ccc3n2C)n1`: the cytotoxicity at 10 µM is 16.8%.

In the case of `Cc1noc(C)c1CN(C)CC1CCCN1c1cccnn1` (stereo unspecified), the cytotoxicity at 10 µM is 0.746%.

In the case of `N[C@@H]1CC[C@@H](NC(=O)c2ccccc2OC(F)(F)C(F)F)C1`, the cytotoxicity at 10 µM was -4.85%.

For `CCN(CC)Cc1cc(C(=O)N2CCCC(CC)(C(=O)O)C2)c(C)o1` (stereo unspecified), the cytotoxicity at 10 µM turned out to be 7.25%.

For the compound `COCCCN1CC2(CCCN(c3ncnc4[nH]ccc34)C2)CCC1=O` (stereo unspecified), the cytotoxicity at 10 µM is -4.67%.

`Cc1ccccc1N1CCCN(C(=O)c2cn(C)c3ccccc23)CC1`: the cytotoxicity at 10 µM is -11.2%.

For the compound `COc1ccc(OCCN2CCN(Cc3nccn3C)CC2)cc1`, the cytotoxicity at 10 µM was -6.25%.

Take `CC(C)CS(=O)(=O)Nc1ccc([C@H]2OCC(=O)N[C@@H]2CO)cc1`: the cytotoxicity at 10 µM came out at 2.79%.

Turning to `COc1nccnc1-c1cc(NC2CCCC2)nc2[nH]ccc12`, the cytotoxicity at 10 µM was 1.97%.

As to `Cc1cc(CN(C)C(=O)c2ccc(C(F)(F)F)nc2)no1`, the cytotoxicity at 10 µM is 2.05%.

`Cc1ncccc1CNCC1COC2(CCCCC2)O1` (stereo unspecified): the cytotoxicity at 10 µM is -149%.

`Cc1[nH]ncc1CCCNC(=O)Nc1ccc(C#N)cc1`: the cytotoxicity at 10 µM came to 1.8%.

With `CC(C)c1nc(S(=O)(=O)N(C)c2ccc(F)cc2)c[nH]1`, the cytotoxicity at 10 µM is -0.131%.

On to `O=C(N[C@@H]1c2ccccc2C[C@@H]1O)C1CCN(Cc2ccco2)CC1`, for which the cytotoxicity at 10 µM was -0.647%.

`CCn1ccnc1CN(C)Cc1nc(Cc2ccccc2Cl)no1`: the cytotoxicity at 10 µM was -1.99%.

On to `CC(C)(C)NC(=O)C1CSCN1S(=O)(=O)c1ccc(F)cc1` (stereo unspecified), for which the cytotoxicity at 10 µM was found to be 0.65%.

For `CC(C)=CCN1CCN(C(=O)c2cc(C(C)C)no2)[C@H]2CS(=O)(=O)C[C@H]21`, the cytotoxicity at 10 µM was -7.86%.

Regarding `COCCN1C(=O)CCC12CCCN(C(=O)CC1CC1)CC2` (stereo unspecified), the cytotoxicity at 10 µM turned out to be 0.346%.

As to `CC(NCc1ccc(C(C)(C)C)cc1)c1ccc(S(C)(=O)=O)cc1` (stereo unspecified), the cytotoxicity at 10 µM is 14.5%.

Regarding `COc1ccc2[nH]c3c(c2c1)CN(c1cc(NCCO)nc(N)n1)CC3`, the cytotoxicity at 10 µM stood at 8.75%.

For `O=C(NCCNC1CCCC1)c1cccs1`, the cytotoxicity at 10 µM was -0.579%.

For the compound `CC(C)n1cnnc1CNC(=O)c1cnc2ccccc2n1`, the cytotoxicity at 10 µM worked out at 7.01%.

Regarding `Cc1nnc(NCc2cccnc2N(C)C)c(C#N)c1C`, the cytotoxicity at 10 µM is -4.94%.

As for `O=C(c1cccc(Cl)c1)N1CC[C@@H](N2CCC(O)CC2)[C@H](O)C1`, the cytotoxicity at 10 µM was -1.61%.

On to `CCCC(=O)N1CCC(c2cc[nH]n2)C1` (stereo unspecified), for which the cytotoxicity at 10 µM is 1.2%.

Regarding `CN1CCN(S(=O)(=O)c2ccccc2)Cc2cccnc21`, the cytotoxicity at 10 µM was -104%.

As for `CC(C)c1cccc(NC(=O)Cn2c(=O)n(C)c(=O)c3sccc32)c1`, the cytotoxicity at 10 µM came out at 42%.

As to `O=C(c1nsc(Cl)c1Cl)N1CCc2nc3sccc3c(=O)n2CC1`, the cytotoxicity at 10 µM was -20.4%.

With `COc1ccc2c(c1)C(=O)CC1(CCN(Cc3ccc(F)cc3)CC1)O2`, the cytotoxicity at 10 µM was 16.6%.

In the case of `CC(=O)Nc1ncc(S(=O)(=O)N2CCN(C3CCCCC3)CC2)s1`, the cytotoxicity at 10 µM is -4.5%.

For `COCC(=O)N1CCN(C(=O)C2(c3ccc(C)c(OC)c3)CC2)CC1`, the cytotoxicity at 10 µM is -8.19%.

In the case of `COc1ccc(OCCN2CCCN(Cc3noc(C)n3)CC2)cc1`, the cytotoxicity at 10 µM was -6.12%.

Take `Cc1cccc(-c2nc(N)nc3c2CN(C(=O)C2CCCC2)C3C)c1` (stereo unspecified): the cytotoxicity at 10 µM turned out to be 13.2%.

With `Cc1ccc(-c2noc(C3CCN3C(=O)c3c(C)noc3C)n2)s1` (stereo unspecified), the cytotoxicity at 10 µM was 6.09%.

In the case of `COc1cc(NCc2cccnc2)c(-c2nn[nH]n2)cc1OC`, the cytotoxicity at 10 µM turned out to be 7.88%.

On to `CC(C)CNC(=O)c1cc2c(s1)CCN2S(C)(=O)=O`, for which the cytotoxicity at 10 µM is -0.522%.

In the case of `N#Cc1c(F)cccc1NCCCOCC1CCOC1` (stereo unspecified), the cytotoxicity at 10 µM is -2.64%.

As for `c1ccc2sc(N3CCCC4(CCOC4)C3)nc2c1` (stereo unspecified), the cytotoxicity at 10 µM is -5.08%.

On to `CCNC(=O)C1CCN(Cc2ccc(C(=O)Nc3cnns3)cc2)C1` (stereo unspecified), for which the cytotoxicity at 10 µM came out at 9.2%.

As for `Cc1cnc(C(=O)NC(CN2CCCC2=O)c2ccccc2)cn1` (stereo unspecified), the cytotoxicity at 10 µM was -8.8%.

In the case of `CCn1c(CN2CCCC(O)(c3ccc(F)cc3)CC2)cnc1SC` (stereo unspecified), the cytotoxicity at 10 µM was -0.466%.

With `CC(NC(=O)CCn1cncn1)c1nnc2n1CCCCC2` (stereo unspecified), the cytotoxicity at 10 µM was -9.26%.

In the case of `COCCN1CCN(CCS(=O)(=O)C(F)(F)F)CC1C` (stereo unspecified), the cytotoxicity at 10 µM was -5.77%.

With `COCCN1CCOCC12CCN(C(=O)Cc1cccs1)CC2`, the cytotoxicity at 10 µM is 10.8%.

Consider `CCOc1cncc(N2CCOCC2)n1`, for which the cytotoxicity at 10 µM turned out to be 3.18%.

With `CCCc1cc(C(=O)N2Cc3cnc(C(C)(C)C)nc3C2)ccn1`, the cytotoxicity at 10 µM is -0.807%.

`Cn1cc(CN2CCC3(CCCN3Cc3cccnc3)CC2)cn1`: the cytotoxicity at 10 µM amounted to 2.43%.

On to `O[C@H]1CN(Cc2ccnc(N3CCCC3)n2)CC[C@@]12CCCO2`, for which the cytotoxicity at 10 µM was determined as 3.62%.

With `O=C(NC[C@H]1OC[C@@H](NC2CCC(F)(F)CC2)[C@@H]1O)N1CCOCC1`, the cytotoxicity at 10 µM was -0.0603%.

In the case of `Cc1ccc(C(=O)N2CCC3(CC2)c2ccccc2[C@@H](N)[C@@H]3O)cc1F`, the cytotoxicity at 10 µM was -0.685%.

On to `Cc1noc(C(C)C)c1C(=O)N1CCOCC1CC(=O)c1ccco1` (stereo unspecified), for which the cytotoxicity at 10 µM amounted to 2.09%.

As to `Cc1ccc(OC2(C(=O)O)CCN(C/C=C/c3ccco3)CC2)cc1`, the cytotoxicity at 10 µM is -14.4%.

On to `Cc1ccoc1C(=O)N1CCn2nnc(COc3cccnc3)c2C1`, for which the cytotoxicity at 10 µM was -82.5%.

As to `CCS(=O)(=O)N1CCC2(CCCN(Cc3cc(OC)ccc3F)C2)C1` (stereo unspecified), the cytotoxicity at 10 µM was 14.4%.

For the compound `O=C1NCC2(CCCN(Cc3ccncc3)C2)Oc2ccccc21` (stereo unspecified), the cytotoxicity at 10 µM was -13.8%.

Consider `O=C(NCCN1CCCCC1)c1nc(-c2ccc3cc[nH]c3c2)no1`, for which the cytotoxicity at 10 µM was -8.54%.

As for `CS(=O)(=O)N1CC[C@H]2O[C@H](C(=O)NCCc3ccccn3)CC[C@H]21`, the cytotoxicity at 10 µM turned out to be 8.5%.

`CC(C)(C)n1nnnc1CN(Cc1ccccc1)Cc1ccc(Cl)cc1`: the cytotoxicity at 10 µM came to 28.8%.
